Measured values collected from several papers.
Protocols differ between the studies behind these lines.
JAK3: Tyrosine-protein kinase JAK3 (JAK3, Homo sapiens, UniProt P52333)
JAK3 JH1: Tyrosine-protein kinase JAK3, JH1 (JAK3, Homo sapiens, UniProt P52333)

Compound	target	read-out	action	technique	concentration	endpoint	value
C#Cc1n[nH]c2c(-c3cn(C(C)c4ccccn4)c(=O)[nH]c3=O)cc(F)cc12 (stereo not shown)	JAK3	enzyme activity	inhibitor		1 µM	inhibition	-4.9%
CC(C)(C)c1cc(C=C(C#N)C#N)cc(Br)c1O	JAK3	enzyme activity	inhibitor		0.5 µM	remaining activity	110%
Cn1cncc1[C@@](O)(COc1ccc(C#N)cc1-c1ccc(OC(F)(F)F)cc1)c1ccc(C#N)cc1	JAK3 JH1	cell-free assay		competition with immobilised ligand	1 µM	remaining binding	100%
Cn1cc(-c2cc(F)cc(N3CCn4c(cc5c4CCCC5)C3=O)c2CO)cc(Nc2ccc(N3CCN(C4COC4)CC3)cn2)c1=O	JAK3	enzyme activity	inhibitor		0.1 µM	inhibition	2%
Cc1nn(C)cc1-c1nc2c(N3CCN(Cc4ccc(Cl)cc4)CC3)c(Cl)cnc2[nH]1	JAK3 JH1	binding		competition with immobilised ligand	1 µM	remaining binding	0.85%
Nc1ncc(-c2nc(N3CCOCC3)nc(N3CCOCC3)n2)c(C(F)F)n1	JAK3 JH1	binding		competition with immobilised ligand	10 µM	remaining binding	46%
O=c1[nH]c2ccccc2n1C1CCN(Cc2ccc(-c3[nH]c4cc5ncnc5cc4nc3-c3ccccc3)cc2)CC1	JAK3	cell-free assay			0.5 µM	remaining signal	100%
C#Cc1n[nH]c2c(-c3cn([C@@H](C)c4ccccc4)c(=O)[nH]c3=O)cc(F)cc12	JAK3	enzyme activity	inhibitor		0.1 µM	inhibition	-12.1%
Cn1cc(-c2cccc(N3CCc4c(sc5c4CC(C)(C)C5)C3=O)c2CO)cc(Nc2ccncn2)c1=O	JAK3	enzyme activity	inhibitor		1 µM	inhibition	-4%
COc1ncccc1-c1cnn2ccc(N3CCN(C(=O)OC(C)C)CC3)nc12	JAK3	binding		competition with immobilised ligand	1 µM	remaining binding	71%
